Source: paper PMC10228170 (Journal of Pharmaceutical and Biomedical Analysis, 2023)
Like-named read-outs stand apart in the source and are kept apart here. Marks after values point to notes of the source that are not given here.

How the values were obtained:
[1] = Pharmacokinetics of molnupiravir and NHC in rat blood and brain; format: in vivo; conditions: for concentration at 140 min: intravenous
Procedure, shortened: (§1)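 Male Sprague-Dawley rats (200 ± 50 g) were fasted 12 h and anaesthetised with urethane 1 g/kg i.p. A blood probe (1.2 cm) sat in the jugular vein and a brain probe (0.7 cm) in the striatum (+0.2 AP, +3.0 ML, −7.5 DV from bregma). Both were perfused with ACD at 2.0 µL/min. Test compound 100 mg/kg i.v. via femoral vein. Dialysates collected every 20 min for 6 h; UHPLC-MS/MS (MRM); noncompartmental parameters; AUC ratios; n = 6.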

[2] = format: in vivo; conditions: male, Sprague-Dawley, rat, iv, 100 mg/kg
Procedure, shortened: as §1

[3] = format: in vivo; conditions: rat
Procedure, shortened: as §1

[4] = prodrug molnupiravir, metabolized to NHC in vivo; cited from earlier work
[5] = male, Sprague-Dawley, rat, blood (microdialysate), iv, 100 mg/kg
[6] = male, Sprague-Dawley, rat, brain (striatum microdialysate), iv, 100 mg/kg
[7] = brain (striatum microdialysate)
[8] = male, Sprague-Dawley, blood (microdialysate), iv, 100 mg/kg
[9] = male, Sprague-Dawley, blood dialysate, iv, 100 mg/kg
[10] = male, Sprague-Dawley, brain (striatum microdialysate), iv, 100 mg/kg
[11] = male, Sprague-Dawley, brain (striatum) dialysate, iv, 100 mg/kg

Structure (SMILES): CC(C)C(=O)OC[C@H]1O[C@@H](n2ccc(NO)nc2=O)[C@H](O)[C@@H]1O [Molnupiravir, molnupiravir]
- AUC [1, 5]: 57200 ng·h/mL
- Cmax [1, 5]: 192000 ± 24100 ng/mL
- clearance [1, 5]: 32.1 ± 4.45 mL/min/kg
- half-life [1, 5]: 9 ± 2 min
- concentration at 140 min ([1]; male, Sprague-Dawley, rat, blood dialysate, 100 mg/kg): 49.2 ng/mL
- MRT ([1]; male, Sprague-Dawley, rat, blood dialysate, iv, 100 mg/kg): 18 min
- AUC [1, 6]: 318 ng·h/mL
- Cmax [1, 6]: 390 ± 100 ng/mL
- half-life [1, 6]: 10 ± 1 min
- concentration at 140 min ([1]; male, Sprague-Dawley, rat, brain (striatum) dialysate, 100 mg/kg): 103 ng/mL
- MRT ([1]; male, Sprague-Dawley, rat, brain (striatum) dialysate, iv, 100 mg/kg): 35 min
- Tmax ([1]; male, Sprague-Dawley, rat, brain (striatum) dialysate, iv, 100 mg/kg, Tmax, rat brain, molnupiravir 100 mg/kg i.v. alone): 40 min
- time of biotransformation of molnupiravir to NHC ([1]; rat blood, molnupiravir 100 mg/kg i.v.): ≤ 20 min
- AUCbrain/AUCblood (blood-to-brain transfer ratio) ([1]; rat, molnupiravir 100 mg/kg i.v. alone): 0.005 ± 0.001^b
- AUC ([2]; blood (microdialysate)): 77400 ng·h/mL
- Cmax ([2]; blood (microdialysate)): 185000 ± 18700 ng/mL
- MRT ([2]; blood (microdialysate)): 29 min
- clearance ([2]; blood (microdialysate)): 21.7 ± 0.66 mL/min/kg
- half-life ([2]; blood (microdialysate)): 35 ± 10 min
- AUC [2, 7]: 755 ng·h/mL
- MRT [2, 7]: 53 min
- Tmax [2, 7]: 40 min
- half-life [2, 7]: 68 ± 22 min
- Cmax ([2]; brain (striatum) dialysate): 500 ± 90 ng/mL
- MRT [3, 8]: 77 min
- clearance [3, 8]: 16 ± 1.28 mL/min/kg
- AUC [3, 9]: 110000 ng·h/mL
- Cmax [3, 9]: 199000 ± 17000 ng/mL
- half-life [3, 9]: 132 ± 32 min
- MRT [3, 10]: 238 min
- Tmax [3, 10]: 40 min
- AUC [3, 11]: 1790 ng·h/mL
- Cmax [3, 11]: 790 ± 220 ng/mL
- half-life [3, 11]: 148 ± 34 min
- AUCbrain/AUCblood (blood-to-brain transfer ratio) ([3]; molnupiravir 100 mg/kg i.v. + BNPP 50 mg/kg i.v.): 0.02 ± 0.004^a
- bioavailability [4]: more than 90%
